Key:
[1] = test system: MCF-7 cells; test: FKBP ligand competition in [3H]-2DG uptake assay in MCF-7 cells; format: cell-based, human; details: 20 μM with 100nM of RgA
Summary of the method: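 MCF-7 cells were exposed to test compound at 100 nM together with 20 μM FK506, 20 μM rapamycin, or their combinations, with each agent also given alone. [3H]-2DG uptake was then measured to test whether excess FKBP-binding ligands antagonise inhibition of glucose uptake.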

[2] = biological target: T1, DLD-1 GLUT1 knock out (for GLUT3) (Homo sapiens, UniProt P11169); test: [3H]-2DG uptake in DLD-1 GLUT1 knock out cells; format: cell-based; details: DLD-1 GLUT1 knock out vs wild type
T1 sequence (P11169 1-496): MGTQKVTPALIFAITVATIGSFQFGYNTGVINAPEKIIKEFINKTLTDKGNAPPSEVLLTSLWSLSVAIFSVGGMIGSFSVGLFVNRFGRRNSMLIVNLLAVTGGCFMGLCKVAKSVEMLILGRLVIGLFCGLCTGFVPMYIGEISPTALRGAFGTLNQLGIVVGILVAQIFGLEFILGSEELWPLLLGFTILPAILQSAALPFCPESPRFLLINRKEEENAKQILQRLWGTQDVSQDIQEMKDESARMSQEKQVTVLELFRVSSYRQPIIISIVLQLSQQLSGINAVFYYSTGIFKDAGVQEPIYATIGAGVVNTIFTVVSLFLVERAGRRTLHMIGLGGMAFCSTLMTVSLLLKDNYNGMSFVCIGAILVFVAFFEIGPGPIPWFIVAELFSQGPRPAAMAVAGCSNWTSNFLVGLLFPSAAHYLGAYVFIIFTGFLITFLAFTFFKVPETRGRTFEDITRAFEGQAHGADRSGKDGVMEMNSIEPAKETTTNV
Summary of the method: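 Isogenic DLD-1 lines were run in parallel: wild type (GLUT1) and GLUT1 knockout (GLUT3). Each was treated with test compound, BAY-876 (GLUT1-specific reference) or cytochalasin B (non-specific GLUT inhibitor), then [3H]-2DG uptake was assessed.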

[3] = biological target: T2, GLUT1 (Homo sapiens, UniProt P11166); test: rapafucin 3D microarray screen with GLUT1-containing cell lysate; format: binding; details: hit when SBR greater than 3; GLUT1-containing HEK293T lysate
T2 sequence (P11166 1-492): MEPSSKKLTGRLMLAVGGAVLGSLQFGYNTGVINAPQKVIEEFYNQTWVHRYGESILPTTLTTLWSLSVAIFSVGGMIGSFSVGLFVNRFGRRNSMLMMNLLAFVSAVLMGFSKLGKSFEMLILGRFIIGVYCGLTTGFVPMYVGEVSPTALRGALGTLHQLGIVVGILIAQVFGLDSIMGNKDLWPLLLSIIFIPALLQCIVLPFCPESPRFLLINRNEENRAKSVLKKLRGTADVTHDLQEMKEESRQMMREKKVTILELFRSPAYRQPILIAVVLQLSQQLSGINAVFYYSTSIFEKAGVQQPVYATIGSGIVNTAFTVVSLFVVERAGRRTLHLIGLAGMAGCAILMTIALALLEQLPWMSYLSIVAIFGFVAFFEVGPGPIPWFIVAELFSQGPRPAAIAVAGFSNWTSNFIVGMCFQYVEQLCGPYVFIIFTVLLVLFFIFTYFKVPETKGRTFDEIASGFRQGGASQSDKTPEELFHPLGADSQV
Summary of the method: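 HEK293T cells stably overexpressing GLUT1 gave a detergent-solubilised lysate. This was incubated on rapafucin arrays printed on a diazirine 3D copolymer surface (PEGMA:DMAEMA 8:2; ATRP initiator:propionyl bromide 1:100). Unbound protein was washed off, and bound GLUT1 was detected with anti-GLUT1 antibody plus Cy5 secondary on a microarray scanner. BAY-876 served as positive control.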

Structure (SMILES) | effect on the inhibitory activity of RgA in the [3H]-2DG uptake assay [1] | inhibitory activity on [3H]-2DG uptake in GLUT1 knock out cells [2] | signal-to-background ratio (SBR), positive hit on 3D rapafucin microarray [3]
C=CC[C@@H]1/C=C(\C)C[C@H](C)C[C@H](OC)[C@H]2O[C@@](O)(C(=O)C(=O)N3CCCC[C@H]3C(=O)O[C@H](/C(C)=C/[C@@H]3CC[C@@H](O)[C@H](OC)C3)[C@H](C)[C@@H](O)CC1=O)[C@H](C)C[C@@H]2OC [FK506] | negligible effect |  | 
Cc1c(NC(=O)c2cc(C(N)=O)nc3cc(F)ccc23)c(C(F)(F)F)nn1Cc1ccc(C#N)cc1 [BAY-876] |  | lost its inhibitory activity | identified
CO[C@H]1C[C@@H]2CC[C@@H](C)[C@@](O)(O2)C(=O)C(=O)N2CCCC[C@H]2C(=O)O[C@H]([C@H](C)C[C@@H]2CC[C@@H](O)[C@H](OC)C2)CC(=O)[C@H](C)/C=C(\C)[C@@H](O)[C@@H](OC)C(=O)[C@H](C)C[C@H](C)/C=C/C=C/C=C/1C [rapamycin] | negligible effect |  | 
C=C1[C@@H](C)[C@H]2[C@H](Cc3ccccc3)NC(=O)[C@]23OC(=O)/C=C/[C@H](O)CCC[C@@H](C)C/C=C/[C@H]3[C@@H]1O [cytochalasin B] |  | maintained its inhibitory activity | 
